Experimental data taken from ChEMBL document CHEMBL3621143, “Discovery of BMS-641988, a Novel Androgen Receptor Antagonist for the Treatment of Prostate Cancer” (ACS Med Chem Lett, 2015).
Calls of active or inactive are those of the source. The rule behind the calls is not given here.

Tests used:
[1] = biological target: Cytochrome P450 3A4 (Homo sapiens, UniProt P08684); assay: Inhibition of human CYP3A4; format: ADME
[2] = biological target: hERG (Homo sapiens, UniProt Q12809); assay: Inhibition of human ERG at 30 uM relative to control
Chain of hERG (Q12809 whole entry): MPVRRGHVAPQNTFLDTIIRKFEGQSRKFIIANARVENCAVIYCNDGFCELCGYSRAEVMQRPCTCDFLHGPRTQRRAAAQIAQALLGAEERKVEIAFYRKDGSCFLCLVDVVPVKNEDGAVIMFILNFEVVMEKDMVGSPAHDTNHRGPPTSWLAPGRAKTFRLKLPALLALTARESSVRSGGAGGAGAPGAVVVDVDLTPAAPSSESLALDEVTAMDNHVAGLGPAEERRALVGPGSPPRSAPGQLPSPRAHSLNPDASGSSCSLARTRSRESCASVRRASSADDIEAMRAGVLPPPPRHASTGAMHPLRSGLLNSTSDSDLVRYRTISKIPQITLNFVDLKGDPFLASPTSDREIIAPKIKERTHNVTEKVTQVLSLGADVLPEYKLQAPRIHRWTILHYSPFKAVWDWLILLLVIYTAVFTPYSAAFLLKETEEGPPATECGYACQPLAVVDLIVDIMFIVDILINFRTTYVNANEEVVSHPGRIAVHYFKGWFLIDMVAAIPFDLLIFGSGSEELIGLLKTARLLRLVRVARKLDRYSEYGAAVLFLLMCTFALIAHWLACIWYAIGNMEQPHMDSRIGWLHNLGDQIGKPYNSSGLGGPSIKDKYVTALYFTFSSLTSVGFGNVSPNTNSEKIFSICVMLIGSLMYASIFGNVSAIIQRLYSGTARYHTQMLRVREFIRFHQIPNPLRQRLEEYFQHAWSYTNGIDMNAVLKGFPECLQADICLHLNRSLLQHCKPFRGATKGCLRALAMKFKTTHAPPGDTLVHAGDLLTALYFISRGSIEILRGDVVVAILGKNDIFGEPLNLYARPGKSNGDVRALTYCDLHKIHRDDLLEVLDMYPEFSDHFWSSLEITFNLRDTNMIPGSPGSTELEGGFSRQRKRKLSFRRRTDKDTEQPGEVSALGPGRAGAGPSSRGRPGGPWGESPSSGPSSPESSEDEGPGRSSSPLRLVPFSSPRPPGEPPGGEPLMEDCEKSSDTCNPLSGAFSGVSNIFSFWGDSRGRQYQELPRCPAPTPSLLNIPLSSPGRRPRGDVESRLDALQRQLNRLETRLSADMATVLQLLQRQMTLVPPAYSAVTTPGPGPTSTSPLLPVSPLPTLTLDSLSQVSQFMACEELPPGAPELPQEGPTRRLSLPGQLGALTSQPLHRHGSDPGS

[3] = test system: Hepatocyte; assay: Drug metabolism in rat hepatocytes assessed per 10^6 cells; format: ADME, cell-based
Method in brief: (§1)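 Metabolic rate in mouse, rat, dog, monkey and human hepatocyte incubations, expressed as pmol/min/10^6 cells.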

[4] = Drug metabolism in dog hepatocytes assessed per 10^6 cells; format: ADME, cell-based, Canis lupus familiaris, Hepatocyte; method in brief: as §1
[5] = test system: LNCaP; assay: Cytotoxicity against human LNCAP cells; format: functional, cell-based
[6] = Clearance in dog at 1 mg/kg, iv and 2 mg/kg, po; format: ADME, organism-based, Canis lupus familiaris; settings: in vivo
Method in brief: (§2)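 Single IV and oral doses in mouse and rat (IV 5, PO 10 mg/kg) and dog (IV 1, PO 2 mg/kg). Half-life, clearance, AUC0-∞ (µM*h) and %F derived from the plasma profiles.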

[7] = test system: CWR22; assay: Antitumor activity against bicalutamide-resistant human CWR22 cells in Balb/c athymic (nu/nu) mouse CWR22-BMSLD1 prostate cancer xenograft model assessed as tumor growth inhibition at 90 mg/kg, po qd administered for 45 days measured from day 10 to 45 during compound dosing; format: functional, organism-based
Method in brief: (§3)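 CWR22-BMSLD1 human prostate cancer xenograft. Oral once-daily dosing at 90 mg/kg for 45 days, or at 150 mg/kg for 35 days, with a vehicle group. Median tumor volume (mm3) tracked against days post implant.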

[8] = Half life in rat at 5 mg/kg, iv and 10 mg/kg, po; format: ADME, organism-based; settings: in vivo; method in brief: as §2
[9] = biological target: T1, Androgen receptor (Homo sapiens, UniProt P10275); assay: Antagonist activity at androgen receptor in human MDA-MB-453 cells assessed as inhibition of DHT-induced PSA expression by alkaline phosphatase reporter gene assay; format: cell-based
T1 sequence (P10275 whole entry): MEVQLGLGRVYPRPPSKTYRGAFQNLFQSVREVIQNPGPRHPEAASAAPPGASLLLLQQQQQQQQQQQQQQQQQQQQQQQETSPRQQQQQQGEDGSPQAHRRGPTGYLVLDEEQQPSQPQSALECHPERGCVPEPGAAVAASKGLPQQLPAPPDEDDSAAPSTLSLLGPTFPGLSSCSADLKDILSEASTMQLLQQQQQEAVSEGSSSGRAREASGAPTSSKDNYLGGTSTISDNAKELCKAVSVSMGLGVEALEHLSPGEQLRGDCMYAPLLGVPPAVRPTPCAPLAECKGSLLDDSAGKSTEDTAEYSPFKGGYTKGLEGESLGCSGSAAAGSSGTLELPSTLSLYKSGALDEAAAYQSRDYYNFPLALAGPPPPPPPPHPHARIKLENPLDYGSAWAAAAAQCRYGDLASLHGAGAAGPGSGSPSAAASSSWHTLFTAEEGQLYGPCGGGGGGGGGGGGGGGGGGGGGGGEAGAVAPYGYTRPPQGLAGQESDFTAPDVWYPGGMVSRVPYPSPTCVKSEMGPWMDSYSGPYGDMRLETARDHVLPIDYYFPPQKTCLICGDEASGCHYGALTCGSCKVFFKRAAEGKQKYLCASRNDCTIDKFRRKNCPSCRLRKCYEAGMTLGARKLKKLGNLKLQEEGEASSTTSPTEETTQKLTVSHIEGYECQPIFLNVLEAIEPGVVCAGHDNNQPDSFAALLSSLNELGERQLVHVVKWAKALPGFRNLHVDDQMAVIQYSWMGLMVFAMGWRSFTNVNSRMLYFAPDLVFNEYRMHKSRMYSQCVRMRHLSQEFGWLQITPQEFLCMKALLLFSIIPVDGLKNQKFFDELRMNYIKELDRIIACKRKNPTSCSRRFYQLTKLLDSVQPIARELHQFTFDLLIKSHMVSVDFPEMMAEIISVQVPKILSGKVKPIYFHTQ

[10] = Fraction unbound in rat plasma by equilibrium dialysis method; format: ADME, cell-free
Method in brief: (§4)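 Plasma protein binding measured by equilibrium dialysis in mouse, rat, dog and human plasma, reported as % free.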

[11] = AUC (0 to infinity) in rat at 5 mg/kg, iv; format: ADME, organism-based; design: dose 5 mg/kg, route intravenous, time infinity; settings: in vivo; method in brief: as §2
[12] = Half life in dog at 1 mg/kg, iv and 2 mg/kg, po; format: ADME, organism-based, Canis lupus familiaris; settings: in vivo; method in brief: as §2
[13] = test system: CWR22; assay: Antitumor activity against human CWR22 cells in Balb/c athymic (nu/nu) mouse CWR22-BMSLD1 prostate cancer xenograft model assessed as tumor growth inhibition at 90 mg/kg, po qd administered for 45 days measured every day during compound dosing; format: functional, organism-based; method in brief: as §3
[14] = Fraction unbound in mouse plasma by equilibrium dialysis method; format: ADME, cell-free; method in brief: as §4
[15] = biological target: T2, Cytochrome P450 2B6 (Homo sapiens, UniProt P20813); assay: Inhibition of human CYP2B6; format: ADME
T2 sequence (P20813 whole entry): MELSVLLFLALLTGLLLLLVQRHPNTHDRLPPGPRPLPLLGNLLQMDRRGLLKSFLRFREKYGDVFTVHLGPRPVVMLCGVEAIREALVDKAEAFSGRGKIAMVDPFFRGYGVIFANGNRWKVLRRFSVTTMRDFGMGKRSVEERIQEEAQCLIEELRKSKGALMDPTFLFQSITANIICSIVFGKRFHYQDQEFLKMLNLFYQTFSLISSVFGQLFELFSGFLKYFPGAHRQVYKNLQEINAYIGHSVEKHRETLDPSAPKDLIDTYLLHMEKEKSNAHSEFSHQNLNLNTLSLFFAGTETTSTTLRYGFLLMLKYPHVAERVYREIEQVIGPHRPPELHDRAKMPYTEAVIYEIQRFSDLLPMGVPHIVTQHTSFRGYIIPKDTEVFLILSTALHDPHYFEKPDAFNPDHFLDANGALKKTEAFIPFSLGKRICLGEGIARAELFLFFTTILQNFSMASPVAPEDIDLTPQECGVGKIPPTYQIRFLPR

[16] = AUC (0 to infinity) in mouse at 10 mg/kg, po; format: ADME, organism-based; design: dose 10 mg/kg, route oral, time infinity; settings: in vivo; method in brief: as §2
[17] = Drug metabolism in monkey hepatocytes assessed per 10^6 cells; format: ADME, cell-based, Macaca mulatta, Hepatocyte; settings: rhesus monkey; method in brief: as §1
[18] = test system: Rattus norvegicus; assay: In vivo antagonist activity at androgen receptor in immature Sprague-Dawley rat prostate weight model assessed as testosterone propionate-induced weight of seminal vesicles over full body weight at 10 mg/kg, po qd administered for 4 days; format: functional; design: scale not given: the % may be the effect or the level left
Method in brief: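 Immature rat prostate weight PK/PD model. Oral dosing once daily at 1 or 10 mg/kg for 4 days. Seminal vesicle weight expressed as % of full body weight, n=3, scaled so testosterone-treated control = 100% and sham = 10%.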

Chain of Cytochrome P450 3A4 (P08684 whole entry): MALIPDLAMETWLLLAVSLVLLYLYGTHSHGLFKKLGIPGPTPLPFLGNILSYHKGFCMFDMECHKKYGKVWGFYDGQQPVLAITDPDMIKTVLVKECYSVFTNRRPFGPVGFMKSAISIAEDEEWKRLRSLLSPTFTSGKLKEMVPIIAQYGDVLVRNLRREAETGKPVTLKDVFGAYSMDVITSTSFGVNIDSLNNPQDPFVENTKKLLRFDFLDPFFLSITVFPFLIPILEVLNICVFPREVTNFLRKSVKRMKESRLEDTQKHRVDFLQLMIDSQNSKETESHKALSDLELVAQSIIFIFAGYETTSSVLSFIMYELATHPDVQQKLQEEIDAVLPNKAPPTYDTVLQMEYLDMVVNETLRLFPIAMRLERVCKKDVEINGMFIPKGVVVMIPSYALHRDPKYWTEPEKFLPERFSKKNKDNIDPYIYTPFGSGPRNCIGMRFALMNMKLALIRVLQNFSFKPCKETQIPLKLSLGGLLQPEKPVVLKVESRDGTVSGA

CCS(=O)(=O)N[C@@H]1C[C@]2(C)O[C@]1(C)[C@@H]1C(=O)N(c3ccc(C#N)c(C(F)(F)F)c3)C(=O)[C@@H]12
IC50 [1]: > 40000 nM | inhibition at 30 µM [2]: 0% | Drug metabolism [3]: 26 pmol/min | Drug metabolism [4]: 3 pmol/min | IC50 [5]: 153 nM | clearance [6]: 0.35 mL/min/kg | TGI [7]: Active | half-life [8]: 3.7 h | IC50 [9]: 16 nM | fraction unbound [10]: 0.106 | AUC(0-inf) [11]: 31.7 µM·h | half-life [12]: 21.8 h | TGI [13]: Active | fraction unbound [14]: 0.148 | IC50 [15]: > 40000 nM | AUC(0-inf) [16]: 74.1 µM·h | Drug metabolism [17]: 1 pmol/min | Activity [18]: 26%
